Assay [1] deals with Pseudoalteromonas ulvae. The assay can be described thus: Anti-biofilm activity against Pseudoalteromonas ulvae TC14 assessed as inhibition of bacterial adhesion incubated for 15 hrs at 20 degC by Syto 61 dye based fluorescence assay. It counts as functional, organism-based. Put shortly:
(§1)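 Biofilm formation (adhesion) of the marine strains was measured with the Syto 61 fluorophore, using a method adapted from Leroy et al. Compounds were first screened at 200 µM, and the value is % adhesion at that concentration. EC50 values were derived from the same assay.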

The subject of assay [2] is Paracoccus sp. Put plainly: Anti-biofilm activity against Paracoccus sp. 4M6 assessed as bacterial adhesion at 200 uM incubated for 15 hrs at 20 degC by Syto 61 dye based fluorimetric assay relative to control. It counts as functional. The procedure, abridged: as §1
For assay [3], the system named is Pseudoalteromonas lipolytica. Put plainly: Anti-biofilm activity against Pseudoalteromonas lipolytica TC8 assessed as bacterial adhesion at 200 uM incubated for 15 hrs at 20 degC by Syto 61 dye based fluorimetric assay relative to control. It is filed as functional. The procedure, abridged: as §1
Assay [4] relates to Pseudoalteromonas lipolytica. Put plainly: Anti-biofilm activity against Pseudoalteromonas lipolytica TC8 assessed as inhibition of bacterial adhesion incubated for 15 hrs at 20 degC by Syto 61 dye based fluorimetric assay. It counts as functional, organism-based. The procedure, abridged:
as §1

Assay [5] relates to Paracoccus sp. Put plainly: Anti-biofilm activity against Paracoccus sp. 4M6 assessed as inhibition of bacterial adhesion incubated for 15 hrs at 20 degC by Syto 61 dye based fluorimetric assay. It counts as functional, organism-based. The procedure, abridged: as §1
Assay [6] relates to Pseudoalteromonas ulvae. Put plainly: Anti-biofilm activity against Pseudoalteromonas ulvae TC14 assessed as bacterial adhesion at 200 uM incubated for 15 hrs at 20 degC by Syto 61 dye based fluorescence assay relative to control. It is filed as functional. The procedure, abridged:
as §1

The mark [7] stands for this setting: Pseudoalteromonas ulvae, TC14, 15 h.
Where [8] appears, read: Pseudoalteromonas lipolytica, TC8, 15 h.
Where [9] appears, read: Paracoccus sp. (in: a-proteobacteria), 4M6, 15 h.

What is called EC50 is the midpoint of the concentration-response curve.

As for `CN(C)CCOc1ccc(CCn2cc(CCCCCCc3cn(CCc4ccc(OCCN(C)C)c(Br)c4)nn3)nn2)cc1Br`, the EC50 (with Pseudoalteromonas ulvae [1] (setting [7]); in assay [4] (setting [8]); with Paracoccus sp. [5] (setting [9])) was above 200 µM in each case. For the same molecule, the values for the Activity (in the assay on Paracoccus sp. [2]; in assay [3]) were 59.5% and 54.4%, respectively.
Turning to `CN(C)CCCOc1ccc(CCn2cc(CNCc3cn(CCc4ccc(OCCCN(C)C)c(Br)c4)nn3)nn2)cc1Br`, the EC50 in the assay with Pseudoalteromonas ulvae [1] (setting [7]) and in the assay with Paracoccus sp. [5] (setting [9]) was above 200 µM throughout. Further, the results for the Activity in the assay with Pseudoalteromonas ulvae [6] and in the assay with Paracoccus sp. [2] were 45% and 56.3%, respectively.
Consider `CN(C)CCCOc1ccc(CCn2cc(CCCc3cn(CCc4ccc(OCCCN(C)C)c(Br)c4)nn3)nn2)cc1Br`, for which the half-maximal effective concentration (EC50) (in the assay with Pseudoalteromonas ulvae [1] (setting [7]); in assay [4] (setting [8]); with Paracoccus sp. [5] (setting [9])) was above 200 µM in each case. Moreover, the Activity in the assay on Paracoccus sp. [2] is given as 77.2%.
In the case of `CN(C)CCOc1ccc(CCn2cc(CNCc3cn(CCc4ccc(OCCN(C)C)c(Br)c4)nn3)nn2)cc1Br`, the values for the Activity in the assay with Pseudoalteromonas ulvae [6] and with Paracoccus sp. [2] were 40.9% and 51.8%, respectively. Further, the EC50 in the assay with Paracoccus sp. [5] (setting [9]) is above 200 µM.
Regarding `CN(C)CCOc1ccc(CCn2cc(CCCCc3cn(CCc4ccc(OCCN(C)C)c(Br)c4)nn3)nn2)cc1Br`, the 50% effective concentration (EC50) (in the assay on Pseudoalteromonas ulvae [1] (setting [7]); in assay [4] (setting [8]); in the assay on Paracoccus sp. [5] (setting [9])) was above 200 µM in each case. Besides, the Activity was 57.4% in the assay with Paracoccus sp. [2] and 58.5% in assay [3].
Regarding `Oc1ccc(CCn2cc(CNCc3cn(CCc4ccc(O)c(Br)c4)nn3)nn2)cc1Br`, the EC50 in the assay with Pseudoalteromonas ulvae [1] (setting [7]) was 59.9 µM; in assay [4] (setting [8]) it was 80.3 µM; in the assay with Paracoccus sp. [5] (setting [9]) it was 88.3 µM. For the same molecule, the Activity in the assay with Paracoccus sp. [2] stood at 27.9%.
For `CN(C)CCOc1ccc(CCn2cc(CCCc3cn(CCc4ccc(OCCN(C)C)c(Br)c4)nn3)nn2)cc1Br`, the 50% effective concentration (EC50) (with Pseudoalteromonas ulvae [1] (setting [7]); in assay [4] (setting [8]); in the assay on Paracoccus sp. [5] (setting [9])) was above 200 µM in each case. The figures for the Activity (in the assay with Paracoccus sp. [2]; in assay [3]) were 51.5% and 57%, respectively.
For `COc1ccc(CCn2cc(CNCc3cn(CCc4ccc(OC)c(Br)c4)nn3)nn2)cc1Br`, the Activity with Paracoccus sp. [2] turned out to be 46.3%. Further, in the assay with Paracoccus sp. [5] (setting [9]), the EC50 is 194 µM.
Consider `COc1ccc(CCn2cc(CCCc3cn(CCc4ccc(OC)c(Br)c4)nn3)nn2)cc1Br`, for which the EC50 (with Pseudoalteromonas ulvae [1] (setting [7]); in assay [4] (setting [8]); with Paracoccus sp. [5] (setting [9])) was above 200 µM throughout. In addition, the Activity is recorded as 49.2% with Paracoccus sp. [2] and 50% in assay [3].
Regarding `Oc1ccc(CCn2cc(CCCCc3cn(CCc4ccc(O)c(Br)c4)nn3)nn2)cc1Br`, the EC50 (in the assay on Pseudoalteromonas ulvae [1] (setting [7]); in assay [4] (setting [8]); in the assay on Paracoccus sp. [5] (setting [9])) was above 200 µM in each case. Besides, the Activity in the assay with Paracoccus sp. [2] turned out to be 52.4%.
Regarding `CN(C)CCCOc1ccc(CCn2cc(COCc3cn(CCc4ccc(OCCCN(C)C)c(Br)c4)nn3)nn2)cc1Br`, in the assay with Paracoccus sp. [2], the Activity is on record as 53.7%. Besides, the EC50 (in assay [4] (setting [8]); in the assay on Paracoccus sp. [5] (setting [9])) was above 200 µM in each case.
For the molecule `CN(C)CCOc1ccc(CCn2cc(COCc3cn(CCc4ccc(OCCN(C)C)c(Br)c4)nn3)nn2)cc1Br`, the EC50 in the assay with Pseudoalteromonas ulvae [1] (setting [7]) turned out to be 91.8 µM; with Paracoccus sp. [5] (setting [9]) it was 146 µM. Moreover, the Activity in the assay on Paracoccus sp. [2] is given as 40.4%.
`Oc1ccc(CCn2cc(COCc3cn(CCc4ccc(O)c(Br)c4)nn3)nn2)cc1Br`: the Activity in the assay with Pseudoalteromonas ulvae [6] stood at 40.3%; in the assay on Paracoccus sp. [2], 47.8%; in assay [3], 50.3%. Also, the EC50 in the assay with Paracoccus sp. [5] (setting [9]) is 198 µM.
In the case of `COc1ccc(CCn2cc(CCCCc3cn(CCc4ccc(OC)c(Br)c4)nn3)nn2)cc1Br`, the EC50 (in the assay on Pseudoalteromonas ulvae [1] (setting [7]); in assay [4] (setting [8]); in the assay on Paracoccus sp. [5] (setting [9])) was above 200 µM in each case. For the same molecule, the Activity in the assay with Paracoccus sp. [2] worked out at 50.9%.
Regarding `Oc1ccc(CCn2cc(-c3ccc(-c4cn(CCc5ccc(O)c(Br)c5)nn4)cc3)nn2)cc1Br`, the EC50 in the assay with Pseudoalteromonas ulvae [1] (setting [7]) was 40.9 µM; in assay [4] (setting [8]), above 200 µM; with Paracoccus sp. [5] (setting [9]), 59.9 µM. Moreover, the values for the Activity with Pseudoalteromonas ulvae [6] and with Paracoccus sp. [2] were 31.1% and 31.8%, respectively.
As to tributyltin-oxide, the figures for the EC50 (in the assay with Pseudoalteromonas ulvae [1]; in assay [4]; with Paracoccus sp. [5]) were 0.7 µM, 7 µM and 4 µM, respectively.

The values are drawn from ChEMBL document CHEMBL4330109, “Parallel synthesis of a bis-triazoles library as psammaplin A analogues: A new wave of antibiofilm compounds?” (Bioorg Med Chem Lett, 2019).
